The text below walks through data of ChEMBL document CHEMBL4043302, “Lead Diversification at the Nanomole Scale Using Liver Microsomes and Quantitative Nuclear Magnetic Resonance Spectroscopy: Application to Phosphodiesterase 2 Inhibitors” (J Med Chem, 2018).

The nature of series [1]: Intrinsic clearance in human hepatocytes assessed per million cells at 1 uM after 0.5 to 4 hrs by HPLC-HRMS method. As to conditions: for hepatocyte CLint at 1 µM: human hepatocytes, read-out: CLH. The class given is ADME, cell-based, Hepatocyte. The essentials:
(§1)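 Compound at 1 µM was dried from d6-DMSO and redissolved in Williams E medium. Pooled human hepatocytes were added at 680000 cells/mL. Samples were quenched in water/CH3CN (2:1) with 2% formic acid and clozapine as internal standard, then analysed by HPLC-HRMS in positive-ion full scan. k came from the slope of ln peak-area ratio versus time; CLint = k / cell concentration. Non-specific binding was not measured.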

Series [2] is described as follows: (§2) Apparent permeability across RRCK cells after 1.5 hrs. The class given is ADME, cell-based, Canis lupus familiaris, MDCKII-LE. As to conditions: dog, MDCK.
A short description of series [3]: Drug level in hamster liver microsomes treated with 7-(5-(4-Methoxyphenyl)-1,3-dimethyl-1H-pyrazol-4-yl)-2,5-dimethylimidazo[5,1-f ][1,2,4]triazin-4(3H)-one at 20 uM after 1.5 hrs by UHPLC-UV-HRMS method. The class given is ADME, microsome. As to conditions: cricetinae. The essentials:
(§3)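 Preparative incubation: substrate 20 µM with liver microsomes (2 mg/mL) of the listed species in 0.1 M potassium phosphate, pH 7.5, with MgCl2 3.3 mM and NADPH 1.3 mM. Run at 37°C in a shaking water bath and stopped with an equal volume of CH3CN. Products were fractionated by HPLC and quantified by qNMR in d6-DMSO.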

Series [4] in a line: Metabolic stability in human hepatocytes at 1 uM after 0.5 to 4 hrs by HPLC-HRMS method. Type of series: ADME, cell-based, Hepatocyte. The gist of the method:
as §1

The nature of series [5]: Drug level in cynomolgus monkey liver microsomes treated with 7-(1,3-Dimethyl-5-(5-(trifluoromethyl)pyridine-2-yl)-1H-pyrazol-4-yl)-2,5-dimethylimidazo[5,1-f ][1,2,4]triazin-4(3H)-one at 20 uM after 1.2 hrs by UHPLC-UV-HRMS method. The class given is ADME, Macaca fascicularis, microsome. The gist of the method:
as §3

Series [6] deals with Liver. Nature of the series: Drug metabolism in mouse liver microsomes assessed as 7-(5-(4-Chlorophenyl)-1,3-dimethyl-1H-pyrazol-4-yl)-5-(hydroxymethyl)-2-methylimidazo[5,1-f ][1,2,4]triazin-4(3H)-one formation at 20 uM after 1.5 hrs by UHPLC-UV-HRMS method. The class given is ADME, microsome. The essentials: as §3
Series [7] relates to Liver. Nature of the series: Drug metabolism in mouse liver microsomes assessed as 7-(5-(4-Chlorophenyl)-3-(hydroxymethyl)-1-methyl-1H-pyrazol-4-yl)-2,5-dimethylimidazo[5,1-f ][1,2,4]triazin-4(3H)-one formation at 20 uM after 1.5 hrs by UHPLC-UV-HRMS method. The class given is ADME, microsome. The essentials:
as §3

Series [8] has as its system Liver. Nature of the series: Drug level in mouse liver microsomes treated with 7-(5-(4-Chlorophenyl)-1,3-dimethyl-1H-pyrazol-4-yl)-2,5-dimethylimidazo[5,1-f ][1,2,4]triazin-4(3H)-one at 20 uM after 1.5 hrs by UHPLC-UV-HRMS method. Type of series: ADME, microsome. The essentials:
as §3

A short description of series [9]: Drug metabolism in hamster liver microsomes assessed as 5-(Hydroxymethyl)-2-methyl-7-(3-methyl-5-(4-(trifluoromethyl)-phenyl)-1H-pyrazol-4-yl)imidazo[5,1-f ][1,2,4]triazin-4(3H)-one formation at 20 uM after 1 hr by UHPLC-UV-HRMS method. Type of series: ADME, microsome. As to conditions: cricetinae. The gist of the method:
as §3

The nature of series [10]: Drug metabolism in hamster liver microsomes assessed as 7-(3-(Hydroxymethyl)-5-(4-(trifluoromethyl)phenyl)-1H-pyrazol-4-yl)-5-(methoxymethyl)-2-methylimidazo[5,1-f ][1,2,4]triazin-4(3H)-one formation at 20 uM after 1 hr by UHPLC-UV-HRMS method. The class given is ADME, microsome. As to conditions: cricetinae. The essentials: as §3
A short description of series [11]: Drug metabolism in hamster liver microsomes assessed as 5-(Methoxymethyl)-2-methyl-7-(3-methyl-5-(4-(trifluoromethyl)-phenyl)-1H-pyrazol-4-yl)imidazo[5,1-f ][1,2,4]triazin-4(3H)-one formation at 20 uM after 1 hr by UHPLC-UV-HRMS method. The class given is ADME, microsome. As to conditions: cricetinae. The essentials:
as §3

The nature of series [12]: Drug metabolism in hamster liver microsomes assessed as 7-(1,3-Dimethyl-5-(4-(trifluoromethyl)phenyl)-1H-pyrazol-4-yl)-5-(methoxymethyl)-2-methyl-4-oxo-3,4-dihydroimidazo[5,1-f ][1,2,4]-triazine 1-oxide formation at 20 uM after 1 hr by UHPLC-UV-HRMS method. The class given is ADME, microsome. As to conditions: cricetinae. The gist of the method: as §3
For series [13], the system named is MDCKII-LE. The description is as §2. The class given is ADME, cell-based, Canis lupus familiaris. As to conditions: dog, mdckii-le, 1.5 h.
Series [14] in a line: Drug metabolism in cynomolgus monkey liver microsomes assessed as 5-(Difluoromethyl)-7-(3-(hydroxymethyl)-1-methyl-5-(4-(trifluoromethyl)phenyl)-1H-pyrazol-4-yl)-2-methylimidazo[5,1-f ]-[1,2,4]triazin-4(3H)-one formation at 20 uM after 1.5 hrs by UHPLC-UV-HRMS method. Type of series: ADME, Macaca fascicularis, microsome. The gist of the method:
as §3

A short description of series [15]: Drug metabolism in cynomolgus monkey liver microsomes assessed as 5-(Difluoromethyl)-2-methyl-7-(3-methyl-5-(4-(trifluoromethyl)-phenyl)-1H-pyrazol-4-yl)imidazo[5,1-f ][1,2,4]triazin-4(3H)-one at 20 uM after 1.5 hrs by UHPLC-UV-HRMS method. The class given is ADME, Macaca fascicularis, microsome. The essentials:
as §3

Series [16] relates to Liver. The series is described as follows: Drug level in human liver microsomes treated with 2-(3,4-dimethoxybenzyl)-7-((2S,3R)-2-hydroxy-6-phenylhexan-3-yl)-5-methylimidazo[1,5-f][1,2,4]triazin-4(3H)-one at 20 uM after 1 hr by UHPLC-UV-HRMS method. Type of series: ADME, microsome. The essentials:
as §3

Turning to `COc1ccc(-c2[nH]nc(C)c2-c2nc(C)c3c(=O)[nH]c(C)nn23)cn1`, in [1], the hepatocyte CLint at 1 µM was determined as 1.9 µL/min/1e6 cells. In series [2], the Papp at 1.5 h was determined as 1.1 ×10⁻⁶ cm/s. In series [3], the Drug metabolism entry is “Metabolite_Detected”.

Regarding `Cc1nn2c(-c3c(CO)nn(C)c3-c3ccc(C(F)(F)F)cn3)nc(CO)c2c(=O)[nH]1`, the Papp at 1.5 h in series [2] came out at 0.54 ×10⁻⁶ cm/s. For the same compound, the Stability result in series [4] is reported as “Stable”. Moreover, the Drug metabolism result in series [5] is given as “Metabolite_Detected”.

Regarding `Cc1nn2c(-c3c(C)nn(C)c3-c3ccc(Cl)cc3)nc(C)c2c(=O)[nH]1`, the hepatocyte CLint at 1 µM in series [1] was 32 µL/min/1e6 cells. Besides, the Drug metabolism result in series [6] and in series [7] was “Metabolite_Detected” each time.

Take `Cc1nn2c(-c3c(CO)nn(C)c3-c3ccc(Cl)cc3)nc(C)c2c(=O)[nH]1`: the hepatocyte CLint at 1 µM in series [1] came to 11 µL/min/1e6 cells. In addition, the Papp at 1.5 h in series [2] amounted to 19 ×10⁻⁶ cm/s. In series [8], the Drug metabolism result was “Metabolite_Detected”.

As to `Cc1nn2c(-c3c(C)nn(C)c3-c3ccc(C(F)(F)F)cn3)nc(CO)c2c(=O)[nH]1`, the Papp at 1.5 h in series [2] came out at 1.7 ×10⁻⁶ cm/s. The Stability entry in [4] was “Stable”. For the same compound, in series [5], the Drug metabolism result was “Metabolite_Detected”.

For `Cc1nn2c(-c3c(C)nn(C)c3-c3ccc(Cl)cc3)nc(CO)c2c(=O)[nH]1`, the hepatocyte CLint at 1 µM in series [1] was determined as 15 µL/min/1e6 cells. In series [2], the Papp at 1.5 h worked out at 4.9 ×10⁻⁶ cm/s. Moreover, the Drug metabolism entry in series [8] was “Metabolite_Detected”.

For the compound `COCc1nc(-c2c(C)nn(C)c2-c2ccc(C(F)(F)F)cc2)n2nc(C)[nH]c(=O)c12`, the hepatocyte CLint at 1 µM in series [1] was 4.7 µL/min/1e6 cells. Besides, the apparent permeability (Papp) at 1.5 h in series [2] came to 13 ×10⁻⁶ cm/s. Besides, the Drug metabolism result in series [9], in series [10], in [11] and in series [12] was “Metabolite_Detected” in each case.

In [1] (hepatocytes, 1 µM), `COc1ccc(Cc2nn3c([C@@H](CCC(O)c4ccccc4)[C@H](C)O)nc(C)c3c(=O)[nH]2)cc1OC` (single isomer, unassigned; diastereomer 2) yielded a CLint of 14 µL/min/1e6 cells. Further, in series [13], the Papp worked out at 2.2 ×10⁻⁶ cm/s.

Consider `Cc1nn2c(-c3c(C)nn(C)c3-c3ccc(C(F)(F)F)cc3)nc(C(F)F)c2c(=O)[nH]1`, for which the hepatocyte CLint at 1 µM in series [1] was 5.3 µL/min/1e6 cells. Moreover, the apparent permeability (Papp) at 1.5 h in series [2] was found to be 23 ×10⁻⁶ cm/s. Besides, the Drug metabolism result in series [14] and in series [15] was “Metabolite_Detected” throughout.

Regarding `COc1ccc(Cc2nn3c([C@@H](CCC(O)c4ccccc4)[C@H](C)O)nc(C)c3c(=O)[nH]2)cc1OC` (stereo in doubt), the hepatocyte CLint at 1 µM in series [1] was found to be 11 µL/min/1e6 cells. Besides, the Papp at 1.5 h in [2] came out at 2.8 ×10⁻⁶ cm/s. Also, the Drug metabolism result in [16] is recorded as “Metabolite_Detected”.

In the case of `COc1ccc(Cc2nn3c([C@@H](CCC(O)c4ccccc4)[C@H](C)O)nc(C)c3c(=O)[nH]2)cc1O` (stereo partly specified), the hepatocyte CLint at 1 µM in series [1] was 9.6 µL/min/1e6 cells. In addition, the apparent permeability coefficient (Papp) at 1.5 h in series [2] was determined as 1.2 ×10⁻⁶ cm/s. For the same compound, the Drug metabolism result in series [16] is “Metabolite_Detected”.
